Measured values: paper PMC3553949 (Nucleic Acids Research, 2012)
“Also recorded” adds a separate entry of the source. Non-standard residues stand in square brackets, D forms with d. No end group written: not given here. pT = C[C@@H](OP(=O)(O)O)[C@H](N)C(=O)O

What was measured:
EGFP-EZH2 [1] = assay type: cell-based, mouse; conditions: 100 µM roscovitine, 2 h preincubation, HEK293T cells
Procedure, shortened: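 HEK293T cells were transfected (Jetprime) with EGFP-tagged mouse EZH2, then preincubated with the CDK inhibitor roscovitine before lysis. EGFP-EZH2 was probed by immunoblot with a rabbit antibody raised against the Thr416-phosphorylated peptide (residues 410–421) coupled to KLH. The antibody was affinity-purified on non-phospho and phospho-peptide–BSA columns. Detection was by ECL imaging.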

NIPP1 FHA domain = NIPP1 FHA domain (Homo sapiens, UniProt Q12972); assay: NMR titration; assay type: binding
Procedure, shortened: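 ¹⁵N-labelled NIPP1 FHA domain was expressed in E. coli grown in M9 with ¹⁵NH₄Cl, His₆-MBP tag removed by TEV, and purified by size exclusion. The domain (0.1 mM) in 20 mM BisTris pH 6.3, 50 mM NaCl, 5 mM DTT was titrated with increasing mouse EZH2 dodecapeptide concentrations at 298 K (500 MHz, 2D ¹H,¹⁵N HSQC). Kd came from nonlinear fitting of CSP versus peptide concentration.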

[2] = test system: EZH2-FHA interaction (EGFP-EZH2 / GST-FHA of NIPP1); assay: Competition GST pull-down of EGFP-EZH2 with EZH2 dodecapeptides; assay type: binding; conditions: 1 mM of the indicated EZH2 dodecapeptides
PP1 = PP1 associated with immunoprecipitated EGFP-EZH2; assay type: binding; conditions: HEK293T cell lysates, immunoblot
Procedure, shortened: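 EGFP-EZH2 (wild-type or TP5 mutant; EGFP-βgal control) was transiently expressed in HEK293T cells and immunoprecipitated from lysates. Lysis buffers contained 20 mM NaF, 5 µM leupeptin, 0.5 mM PMSF and 0.5 mM benzamidine. Co-precipitated PP1 was detected by immunoblotting with ECL.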

EED, SUZ12 and RbAp48 = assay: PRC2 components in immunoprecipitated EGFP-EZH2 complexes; assay type: binding; conditions: immunoblot, Supplementary Figure S5
NIPP1-FHA domain = assay: GST pull-down of EGFP-EZH2 TP mutants with GST-FHA; assay type: binding; conditions: Thr to Ala mutants, n = 4
Procedure, shortened: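 Mouse EZH2 Thr→Ala mutants were made by site-directed mutagenesis in an EGFP-IRES-puro vector and transfected with Jetprime. Lysis buffers contained NaF, leupeptin, PMSF and benzamidine.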

endogenous NIPP1 = assay: Co-immunoprecipitation of EZH2 fusions with endogenous NIPP1; assay type: binding; conditions: HEK293T cell lysates
EGFP-EZH2 [3] = assay: In vitro phosphorylation of EGFP-EZH2 by cyclinA/CDK2; assay type: biochemical, mouse; conditions: autoradiography, γ32P-ATP, cyclinA/CDK2, 60 min, 30°C
Procedure, shortened: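 Purified EGFP-tagged mouse EZH2 was incubated 60 min at 30°C with recombinant cyclinA/CDK2 (bacterially expressed). Buffer: 20 mM Tris/HCl pH 7.5, 2 mM DTT, 0.1 mg/ml BSA, 2 mM MgAc, 100 µM ATP, with or without γ³²P-ATP.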

EGFP-EZH2 [4] = assay: Phosphorylation status of EGFP-EZH2 TP mutants in cells; assay type: cell-based, mouse; conditions: EGFP-EZH2 mutant from cells, immunoblot
Procedure, shortened: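 EGFP-tagged mouse EZH2 variants (EGFP alone as control) were expressed in cells and isolated by EGFP trap. Elution used 0.2 M glycine pH 2.5 for 90 s, immediately neutralised with 1 M Tris pH 10.8. Eluates were immunoblotted with a pan-phospho-Thr-Pro antibody and an affinity-purified phospho-Thr416 (pTP5) antibody. Blots were visualised by ECL and quantified by densitometry.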

[5] = target: NIPP1 FHA domain (15N-labelled, for NMR); assay: NMR titration
EZH2, EED and SUZ12 = assay: EGFP trap of EGFP-NIPP1 and co-precipitation of core PRC2 components; assay type: binding; conditions: EGFP-NIPP1 WT or FHAm, HEK293T cell lysates
Procedure, shortened: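 EGFP-NIPP1 is expressed in HEK293T cells by plasmid transfection (Jetprime) and captured by EGFP trap from lysates. Lysis buffer contains 20 mM NaF, 5 µM leupeptin, 0.5 mM PMSF and 0.5 mM benzamidine. Co-precipitated proteins are detected by immunoblotting, using anti-EZH2 (AC-22), an in-house rabbit anti-EED raised against His-EED, and anti-SUZ12 (3C1.2).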

EGFP-EZH2 [6] = assay: In vitro dephosphorylation of EGFP-EZH2 by PP1; assay type: biochemical, mouse
Procedure, shortened: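 Mouse EGFP-EZH2 is expressed in HEK293T cells and isolated by immunoprecipitation or EGFP trap. It is incubated 30 min at 30°C in 50 mM Tris/HCl pH 7.5, 1 mM DTT, 0.1 mg/ml BSA with one of: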

In the case of CC[C@H](CO)Nc1nc(NCc2ccccc2)c2ncn(C(C)C)c2n1 [roscovitine], the “binding of EGFP-EZH2 to GST-FHA” value (EGFP-EZH2 [1]) is reported as “abolished” and the “detection of EGFP-EZH2 by pTP5 antibody” value (EGFP-EZH2 [1]) is reported as “not detected”.

In the case of ANSRCQ(p)TPIKMK [pTP5], the saturation of binding (NIPP1 FHA domain; 10-fold molar excess of the peptide) is reported as “Saturation was not achieved even after a 10-fold molar excess of the peptide”, the “binding of purified FHA domain to EZH2-derived dodecapeptide” value (NIPP1 FHA domain; summary in Discussion) is reported as “interacts rather poorly” and the “EZH2-FHA interaction in presence of peptide” value [2] is reported as “decreased EZH2-FHA interaction”.

In the case of “EZH2-WT: EGFP- or Dam-tagged wild-type mouse EZH2”, the “associated PP1” value (PP1) is reported as “contained the same amount of PP1” and the “abundance of EED, SUZ12 and RbAp48 in complex” value (EED, SUZ12 and RbAp48) is reported as “equally abundant”.

“EZH2-mTP5: EZH2 with Thr416 (TP5) mutated to Ala” was tested, and the “binding of EZH2 TP mutant to GST-FHA” value (NIPP1-FHA domain) was “complete loss of binding”, the “co-immunoprecipitation with endogenous NIPP1” value (endogenous NIPP1) was “no longer co-immunoprecipitated with endogenous NIPP1” and the “in vitro phosphorylation of EZH2 by CDK2” value (EGFP-EZH2 [3]) was “moderately reduced”. For the same molecule, the pTP5 signal (EGFP-EZH2 [4]) was “not detected”, the “associated PP1” value (PP1) was “contained the same amount of PP1” and the “abundance of EED, SUZ12 and RbAp48 in complex” value (EED, SUZ12 and RbAp48) was “equally abundant”.

For ANSRCQ[pT]PIKMK [EZH2 410-421 peptide, phosphorylated at Thr416 (pTP5)], the Kd [5] was 1.9 mM.

B1: EGFP-NIPP1: ectopically expressed EGFP-NIPP1 wild-type (protein)
chain: MAAAANSGSSLPLFDCPTWAGKPPPGLHLDVVKGDKLIEKLIIDEKKYYLFGRNPDLCDFTIDHQSCSRVHAALVYHKHLKRVFLIDLNSTHGTFLGHIRLEPHKPQQIPIDSTVSFGASTRAYTLREKPQTLPSAVKGDEKMGGEDDELKGLLGLPEEETELDNLTEFNTAHNKRISTLTIEEGNLDIQRPKRKRKNSRVTFSEDDEIINPEDVDPSVGRFRNMVQTAVVPVKKKRVEGPGSLGLEESGSRRMQNFAFSGGLYGGLPPTHSEAGSQPHGIHGTALIGGLPMPYPNLAPDVDLTPVVPSAVNMNPAPNPAVYNPEAVNEPKKKKYAKEAWPGKKPTPSLLI
modifications: left off: EGFP, end not stated, kept
B1 was tested, and the “co-precipitation of PRC2 components” value (EZH2, EED and SUZ12) was “Both EZH2 and EED co-precipitated; also recorded: SUZ12, which interacts directly with EZH2 but not with EED ([19]), only co-precipitated with the WT NIPP1 fusion”.

B2: NIPP1: recombinant His-NIPP1, or immunoprecipitated EGFP-NIPP1/PP1 complex (protein, UniProt Q12972 1-351, looked up)
Nuclear inhibitor of protein …: MAAAANSGSSLPLFDCPTWAGKPPPGLHLDVVKGDKLIEKLIIDEKKYYLFGRNPDLCDFTIDHQSCSRVHAALVYHKHLKRVFLIDLNSTHGTFLGHIRLEPHKPQQIPIDSTVSFGASTRAYTLREKPQTLPSAVKGDEKMGGEDDELKGLLGLPEEETELDNLTEFNTAHNKRISTLTIEEGNLDIQRPKRKRKNSRVTFSEDDEIINPEDVDPSVGRFRNMVQTAVVPVKKKRVEGPGSLGLEESGSRRMQNFAFSGGLYGGLPPTHSEAGSQPHGIHGTALIGGLPMPYPNLAPDVDLTPVVPSAVNMNPAPNPAVYNPEAVNEPKKKKYAKEAWPGKKPTPSLLI
modifications: His tag
For B2, the “effect on PP1-mediated dephosphorylation of EGFP-EZH2” value (EGFP-EZH2 [6]; 500 nM PP1, recombinant His-NIPP1 4.5 µM to 55 nM) was “abolished”, the “dephosphorylation of EGFP-EZH2 by immunoprecipitated NIPP1/PP1” value (EGFP-EZH2 [6]; after pretreatment with trypsin) was “the immunoprecipitate dephosphorylated EGFP-EZH2” and the “dephosphorylation of EGFP-EZH2 by immunoprecipitated NIPP1/PP1” value (EGFP-EZH2 [6]; without trypsin pretreatment, co-precipitated PP1 present) was “not dephosphorylated”.

B3: FHA mutant: EGFP-NIPP1 with mutated FHA domain (protein)
chain: MAAAANSGSSLPLFDCPTWAGKPPPGLHLDVVKGDKLIEKLIIDEKKYYLFGRNPDLCDFTIDHQSCAAAAAALVYHKHLKRVFLIDLNSTHGTFLGHIRLEPHKPQQIPIDSTVSFGASTRAYTLREKPQTLPSAVKGDEKMGGEDDELKGLLGLPEEETELDNLTEFNTAHNKRISTLTIEEGNLDIQRPKRKRKNSRVTFSEDDEIINPEDVDPSVGRFRNMVQTAVVPVKKKRVEGPGSLGLEESGSRRMQNFAFSGGLYGGLPPTHSEAGSQPHGIHGTALIGGLPMPYPNLAPDVDLTPVVPSAVNMNPAPNPAVYNPEAVNEPKKKKYAKEAWPGKKPTPSLLI
modifications: left off: EGFP, end not stated, kept
B3 was tested, and the “co-precipitation of PRC2 components” value (EZH2, EED and SUZ12) was “only EED co-sedimented”.
